GPR7 antagonist – blocks human GPR7 receptor signaling. GPR7-expressing cells, fluorescence antagonist assay. inhibition, % at 4.4 µM. AID 1861. P48145. hit rate 1.1% among 290,000; in the data active = inhibition above about 16%, passing the limit was not always enough;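 note: cells stimulated with the agonist NPW; 0% = agonist with vehicle and 100% = vehicle without agonist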
Target sequence (P48145 whole entry, looked up): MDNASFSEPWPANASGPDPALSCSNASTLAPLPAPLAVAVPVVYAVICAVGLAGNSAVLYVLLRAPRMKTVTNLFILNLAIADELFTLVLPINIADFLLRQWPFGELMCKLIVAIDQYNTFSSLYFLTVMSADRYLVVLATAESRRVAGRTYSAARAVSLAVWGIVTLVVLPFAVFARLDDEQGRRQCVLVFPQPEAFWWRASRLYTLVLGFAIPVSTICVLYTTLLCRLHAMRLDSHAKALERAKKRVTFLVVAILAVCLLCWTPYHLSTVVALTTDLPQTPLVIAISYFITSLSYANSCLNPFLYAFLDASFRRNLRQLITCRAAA
CHO parental Ca – signal in parental CHO cells, OX1R antagonist counter-screen; parental CHO-K1, ATP-induced calcium, Fluo-8 fluorescence; inhibition, % at 5.6 µM; hit rate 0.63% among 330,000; AID 463079;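 active = inhibition above that plate's mean sample inhibition plus 3 SD, cut at about 26% in these data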;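 note: 0% = ATP-challenged DMSO wells and 100% = DMSO wells without ATP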
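Test system: parental CHO cells; detection: calcium-sensitive Fluo-8 fluorescence; evaluation: percent inhibition of calcium signal; also added: ATP as calcium-mobilizing challenge; repeats: one well per compound; control set: ATP-challenged DMSO wells low, unchallenged DMSO wells high; compound: single nominal dose of 5.6 µM per compound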
TAAR1 antag – human TAAR1 antagonism | CHO RD-HGA16 TAAR1, Fluo-8 calcium fluorescence, antagonist | inhibition, % at 3 µM | AID 624466 | Q96RJ0 | hit rate 1.5% among 360,000;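 active = inhibition above a per-plate cutoff, the mean inhibition of test compounds on that plate plus 3 SD, cut at about 49% in these data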;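 note: 0% = DMSO plus EC80 beta-PEA response and 100% = DMSO alone without agonist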
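Test system – hTAAR1-expressing CHO RD-HGA16 cells, Gα16-coupled · Also added – β-PEA at EC80 concentration, post-compound challenge · Compound – 3 µM, single point · Incubation – dye loading 75 min at 37 °C, then 30 min room temperature · Measured by – Fluo-8 intracellular calcium dye fluorescence, real-time kinetic reads · Benchmarks – vehicle and agonist controls · Replicates – singlicate, one well per test compound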
OX1R antag-1 – blocks the human orexin 1 receptor; inhibition, % at 5 µM; CHO/OX1R cells, Fluo-8 calcium fluorescence, orexin A; hit rate 0.43% among 330,000; AID 434989;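 active = inhibition above its plate's threshold, mean inhibition of all tested compounds on the plate plus 3 SD, cut at about 37% in these data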;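 note: 0% = orexin A challenge wells and 100% = SB-334867-A antagonist wells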
Target sequence (O43613 whole entry, looked up): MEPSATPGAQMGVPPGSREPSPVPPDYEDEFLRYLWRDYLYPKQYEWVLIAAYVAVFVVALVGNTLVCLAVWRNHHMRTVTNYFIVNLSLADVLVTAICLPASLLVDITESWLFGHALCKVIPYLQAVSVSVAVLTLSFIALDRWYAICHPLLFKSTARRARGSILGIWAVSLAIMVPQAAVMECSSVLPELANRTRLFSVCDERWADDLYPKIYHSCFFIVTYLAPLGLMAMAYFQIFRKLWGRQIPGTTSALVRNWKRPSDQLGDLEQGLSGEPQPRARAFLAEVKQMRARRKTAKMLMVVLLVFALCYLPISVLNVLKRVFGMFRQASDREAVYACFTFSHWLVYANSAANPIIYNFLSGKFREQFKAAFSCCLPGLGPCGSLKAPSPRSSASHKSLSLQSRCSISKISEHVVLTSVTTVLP
TAAR1 agonist – agonists of human TAAR1; AID 624467; hit rate 0.99% among 360,000; Q96RJ0; CHO RD-HGA16 TAAR1, Fluo-8 calcium fluorescence; vehicle wells 0%, saturating PEA agonist 100%; activation, % at 3 µM;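 active = activation above the mean activation of all test compounds in the run plus 3 SD, cut at about 38% in these data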
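Repeats: no replicates (n 1) | Material: CHO-derived RD-HGA16 cells with stable Gα16 and human TAAR1 | Technique: Kinetic Fluo-8 calcium fluorescence | Schedule: 17-24 h seeding, 75 min 37 °C dye, 30 min RT | Evaluation: % activation from peak over basal fluorescence ratio, DMSO-to-PEA scaled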
OX1R antag-2 – antagonists of human orexin 1 receptor (OX1R) | O43613 | OX1R-expressing cells, FRET antagonist read-out | inhibition, % at 6.6 µM | hit rate 1.8% among 330,000; in the data active = inhibition mostly above about 38%, no sharp cut-off; inactive = mostly below about 40%;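 note: 0% = agonist challenge alone and 100% = reference antagonist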
TAAR1 nonsel count – nonselective antagonism, TAAR1 counter-screen | shares compounds with TAAR1 antag | counterscreen cell line, calcium fluorescence, antagonist mode | inhibition, % at 3 µM | hit rate 77% among 2,400; in the data active = inhibition above about 22%;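 note: CHO-Ga16 host cells stimulated with ATP at an EC80 level; 0% = agonist EC80 plus vehicle and 100% = vehicle without agonist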
TAAR1 ant conf – confirmation of human TAAR1 antagonists | hit rate 40% among 2,400 | inhibition, % at 3 µM | shares compounds with TAAR1 antag | TAAR1-expressing cells, fluorescence antagonist read-out; in the data active = inhibition above about 49%;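 note: CHO-Ga16 host cells challenged with agonist PEA near its EC80; 0% = agonist at EC80 plus vehicle and 100% = vehicle with no agonist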
Ga16 ag counter – nonselective Ga16 agonism, counter-screen; shares compounds with TAAR1 antag; Ga16-expressing cells, calcium fluorescence, agonist counterscreen; activation, % at 3 µM; hit rate 18% among 2,400; AID 651953; in the data active = activation above about 12%;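 note: 0% = vehicle wells and 100% = saturating stimulus response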
TAAR1 ag counter – TAAR1 agonism, antagonist counter-screen. activation, % at 3 µM. AID 651955. hTAAR1 cell line, fluorescence activation, agonist mode. hit rate 2% among 2,400. shares compounds with TAAR1 antag; in the data active = activation above about 37%;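 note: CHO cells stably expressing TAAR1 with calcium dye readout; 0% = DMSO vehicle and 100% = full agonist response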
* hit, by the source's call; . = no result given. A selection: hits, their analogues and other compounds. The true share with any hit is near 4.5%.

SMILES	GPR7 antagonist	CHO parental Ca	TAAR1 antag	OX1R antag-1	TAAR1 agonist	OX1R antag-2	TAAR1 nonsel count	TAAR1 ant conf	Ga16 ag counter	TAAR1 ag counter
COCCNC(=O)CN(Cc1ccc(F)cc1)C(=O)CCC(=O)Nc1nccs1	-1	2	-11	-13	-1	38	.	.	.	.
Cc1ccccc1Cn1cccc1/C=C1/C(=N)N2C=CSC2=NC1=O	-20	4	62*	-11	10	40	32*	43	5	6
COc1ccc(CCNc2oc(COc3ccccc3Cl)nc2C#N)cc1OC	-3	0	64*	-8	6	20	39*	55*	8	3
COC(=O)c1cccc(-c2ccc(/C=N/N3C(=O)C4C5C=CC(C6CC56)C4C3=O)o2)c1 (stereo not drawn)	-9	-18	23	-13	12	25	.	.	.	.
COc1cccc(CNC(=O)c2ccc(CS(=O)Cc3ccccc3Cl)o2)c1 (stereo not drawn)	.	.	16	.	10	.	.	.	.	.
Cc1cccc(C)c1NC(=O)CN(C)C(=O)C1CCN(c2ncnc3sc(C)c(C)c23)CC1	.	-31	2	-29	5	11	.	.	.	.
CCOC(=O)C1=CN(Cc2cccc(-c3cccnc3)c2)S(=O)(=O)N(C)C1C (stereo not drawn)	.	-5	49*	-9	3	10	21*	25	4	0
CC(C)=N/N=C1/NC(=O)C(c2ccc(Cl)cc2)S1 (stereo not drawn)	.	.	55*	.	27	.	1	-3	3	3
Cc1ccc2c(c1)C(=O)C(=O)N2Cc1ccc(Br)cc1	.	-13	82*	-8	18	3	19	43	8	0
COC(=O)C1=C(C)N(Cc2ccc(C(F)(F)F)cc2)C(=NCc2ccccc2)NC1c1cccc(Cl)c1 (stereo not drawn)	.	.	60*	.	27	.	39*	37	13*	35
CC(C)(C)c1ccc(NC(=O)CCNC(=O)c2ccco2)cc1	-2	-8	14	-12	2	13	.	.	.	.
COC(=O)c1ccc(NC(=O)CSc2nnnn2C2CCCCC2)cc1	-14	-17	65*	-22	19	7	12	2	1	7
O=C(CCc1ccccc1)c1c(O)cc(O)cc1O	.	4	68*	2	3	16	25*	30	4	1
Clc1ccc(Nc2nnc(-c3ccc4c(c3)OCO4)o2)cc1	.	.	4	.	1	.	.	.	.	.
CC(=O)c1ccc(NC(=O)c2ccc(NC(=O)CCS(=O)(=O)c3cccs3)cc2)cc1	2	9	86*	5	16	15	40*	64*	15*	18
CC(C)(C)NC(=O)NC(=O)COC(=O)Cc1coc2ccc3ccccc3c12	-11	-23	52*	-28	7	11	24*	28	4	2
O=[N+]([O-])c1cc(C(F)(F)F)ccc1Sc1nccn1Cc1ccccc1	0	-11	7	-28	6	15	.	.	.	.
CCOC(=O)Cc1n[nH]c(=O)c2ccccc12	-7	-7	2	-2	9	13	.	.	.	.
CCCC(C(=O)Nc1ccc(C)c(S(=O)(=O)N2CCOCC2)c1)c1ccccc1 (stereo not drawn)	.	-39	-56	-23	0	14	.	.	.	.
COC(=O)c1nc2nc(C)cc(C(F)(F)F)n2n1	-6	1	1	-6	9	13	.	.	.	.
COC(=O)c1ccccc1-c1ccc(/C=N/Nc2nc(N3CCCC3)nc(N3CCCC3)n2)o1	2	-29	69*	-25	10	27	17	38	4	2
CC(OC(=O)CNS(=O)(=O)c1ccc(C#N)cc1)C(=O)Nc1ccc(Cl)cn1 (stereo not drawn)	.	2	-3	-12	1	25	.	.	.	.
Cc1cc(C)c(C(N)=O)c(Nc2cccc(Cl)c2)n1	-3	-12	11	1	1	6	.	.	.	.
Cc1ccc(C(C(=O)NCc2ccccc2)N(Cc2ccco2)C(=O)c2snc(C(N)=O)c2N)o1 (stereo not drawn)	-7	-27	71*	-37	14	24	30*	56*	8	12
CCOC(=O)N1CCN(CC(=O)Nc2ccc(F)c(F)c2F)CC1	-18	-7	-8	-1	0	6	.	.	.	.
SMILES	GPR7 antagonist	CHO parental Ca	TAAR1 antag	OX1R antag-1	TAAR1 agonist	OX1R antag-2	TAAR1 nonsel count	TAAR1 ant conf	Ga16 ag counter	TAAR1 ag counter
O=C(OCC(=O)N1CCc2ccccc21)c1c2c(nc3ccccc13)CCCC2	-9	-20	57*	-23	3	40	24*	37	1	3
O=C(/C=C/c1ccnc2ccccc12)c1cccs1	-10	-41	20	-29	1	19	.	.	.	.
COc1cccc(C(=O)N2CCN(C(=O)c3ccc(-c4ccccc4)cc3)CC2)c1OC	-1	-5	-22	-37	3	2	.	.	.	.
CC(C)Sc1ncnc2[nH]ncc12	.	.	7	.	1	.	.	.	.	.
Cc1cc(C)nc(N2CCC(C(=O)Nc3ccc4c(c3)OCO4)CC2)n1	-5	-10	-17	-21	0	9	.	.	.	.
CC1(Cc2c(Cl)cccc2Cl)C(=O)Nc2cc(-c3ccccc3Cl)ccc21 (stereo not drawn)	.	.	-1	.	0	.	.	.	.	.
COc1ccc(CCNc2oc(COc3ccccc3F)nc2C#N)cc1OC	9	-5	59*	-10	16	26	37*	49*	12*	10
Cc1ccc(C2c3c(oc4cc(C)c(C)cc4c3=O)C(=O)N2CCCN2CCOCC2)cc1 (stereo not drawn)	-10	-11	6	-25	2	14	.	.	.	.
CCN=C(NCC)SC1CC(=O)N(c2ccc(F)cc2)C1=O (stereo not drawn)	-4	-9	90*	-17	14	11	28*	57*	9	14
COc1cccc2[nH]c(C(=O)NCc3ccccc3)cc12	-3	-13	-6	-28	-1	-11	.	.	.	.
c1ccc(SCc2cn(C[C@H]3CC[C@@H]([C@@H]4CC[C@H](Cn5cc(CSc6ccccc6)nn5)O4)O3)nn2)cc1	12	-7	71*	-20	32	16	37*	56*	14*	12
CC(C)NC(=O)N(C)C[C@H]1OCc2cn(nn2)CCCC(=O)N([C@H](C)CO)C[C@@H]1C	.	.	1	.	0	.	.	.	.	.

Assay outcomes (PubChem BioAssay)
